Data set [1] has as its target T1, Aminopeptidase N (Plasmodium falciparum FcB1/Columbia, UniProt O96935).
T1 sequence (O96935 whole entry): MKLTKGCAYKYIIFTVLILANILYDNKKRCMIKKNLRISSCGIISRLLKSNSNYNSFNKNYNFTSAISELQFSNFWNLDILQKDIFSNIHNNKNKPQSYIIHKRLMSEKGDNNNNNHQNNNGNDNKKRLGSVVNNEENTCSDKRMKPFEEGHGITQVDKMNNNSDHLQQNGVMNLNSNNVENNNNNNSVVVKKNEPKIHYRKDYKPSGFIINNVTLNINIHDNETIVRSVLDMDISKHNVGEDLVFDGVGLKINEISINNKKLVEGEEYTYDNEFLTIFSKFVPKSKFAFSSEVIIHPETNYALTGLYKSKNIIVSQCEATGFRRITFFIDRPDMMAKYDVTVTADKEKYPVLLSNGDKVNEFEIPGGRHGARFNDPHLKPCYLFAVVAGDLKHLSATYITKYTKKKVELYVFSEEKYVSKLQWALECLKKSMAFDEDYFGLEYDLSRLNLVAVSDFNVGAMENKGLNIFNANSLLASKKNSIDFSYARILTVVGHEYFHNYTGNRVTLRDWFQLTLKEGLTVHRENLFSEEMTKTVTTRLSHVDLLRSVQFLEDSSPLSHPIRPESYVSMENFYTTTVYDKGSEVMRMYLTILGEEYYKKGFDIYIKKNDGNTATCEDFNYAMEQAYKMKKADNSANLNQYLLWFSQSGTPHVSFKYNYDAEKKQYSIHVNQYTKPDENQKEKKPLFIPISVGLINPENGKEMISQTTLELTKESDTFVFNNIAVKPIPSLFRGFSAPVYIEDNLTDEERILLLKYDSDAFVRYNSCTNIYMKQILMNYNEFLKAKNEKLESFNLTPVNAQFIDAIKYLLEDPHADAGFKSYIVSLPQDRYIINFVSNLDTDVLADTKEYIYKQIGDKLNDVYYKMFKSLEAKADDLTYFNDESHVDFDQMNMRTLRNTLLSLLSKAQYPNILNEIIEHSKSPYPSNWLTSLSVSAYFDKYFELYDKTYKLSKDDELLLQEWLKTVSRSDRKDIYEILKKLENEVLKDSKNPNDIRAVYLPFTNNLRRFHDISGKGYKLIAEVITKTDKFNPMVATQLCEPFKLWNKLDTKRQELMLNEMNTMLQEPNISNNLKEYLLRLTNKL
The data set is described as follows: Inhibition of Plasmodium falciparum M1 incubated for 10 mins before H-Leu-NHMec substrate addition by fluorescence assay. The method, boiled down:
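Recombinant PfA-M1 (E. coli, Ni-NTA then size exclusion) preincubated with inhibitor (0-500 μM) 10 min in 100 mM Tris pH 8.0 at 37 °C, then H-Leu-NHMec added below Km. NHMec release read at ex 355/em 460 nm to steady-state velocity; Ki from Dixon plots of 1/V against inhibitor concentration.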

Data set [2] deals with HEK293. Description: Cytotoxicity against HEK293 cells assessed as growth inhibition up to 40 uM after 72 hrs by resazurin based assay. Format: cell-based. The conditions noted are these: human, hek293, 72 h. The method, boiled down: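 HEK293 in DMEM plus 10% FCS, seeded 2000 cells/well, adhered overnight, then dosed to top final 40 μM, 0.4% DMSO, 72 h at 37 °C, 5% CO₂. Medium replaced with 44 μM resazurin in serum-free DMEM, 4-6 h more, fluorescence 530/595 nm; % growth against 40 μM puromycin and 0.4% DMSO controls; IC50 by variable-slope nonlinear regression.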
A general note: Alamar Blue is a resazurin reagent that responds to reducing activity.

For data set [3], the system named is Plasmodium falciparum. Description: Antimalarial activity against Plasmodium falciparum 3D7 assessed as parasite growth inhibition after 72 hrs by DAPI staining based confocal microscopy. Format: functional, organism-based. The conditions noted are these: 3D7, 72 h. The method, boiled down: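 Sorbitol-synchronised 3D7 rings (2% parasitaemia, 0.3% haematocrit) in RPMI/Hepes/hypoxanthine/AlbuMAX II exposed to three-step log dilutions from 40 μM top, final 0.4% DMSO, 72 h at 37 °C, 5% CO₂. Saponin/Triton X/EDTA buffer with DAPI added, overnight RT, confocal imaging counts parasites; % growth versus 2 μM artemisinin and 0.4% DMSO controls; IC50 by variable-slope nonlinear regression.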

Data set [4] concerns the target T2, Leucine aminopeptidase (Plasmodium falciparum 3D7, UniProt Q8IL11).
T2 sequence (Q8IL11 whole entry): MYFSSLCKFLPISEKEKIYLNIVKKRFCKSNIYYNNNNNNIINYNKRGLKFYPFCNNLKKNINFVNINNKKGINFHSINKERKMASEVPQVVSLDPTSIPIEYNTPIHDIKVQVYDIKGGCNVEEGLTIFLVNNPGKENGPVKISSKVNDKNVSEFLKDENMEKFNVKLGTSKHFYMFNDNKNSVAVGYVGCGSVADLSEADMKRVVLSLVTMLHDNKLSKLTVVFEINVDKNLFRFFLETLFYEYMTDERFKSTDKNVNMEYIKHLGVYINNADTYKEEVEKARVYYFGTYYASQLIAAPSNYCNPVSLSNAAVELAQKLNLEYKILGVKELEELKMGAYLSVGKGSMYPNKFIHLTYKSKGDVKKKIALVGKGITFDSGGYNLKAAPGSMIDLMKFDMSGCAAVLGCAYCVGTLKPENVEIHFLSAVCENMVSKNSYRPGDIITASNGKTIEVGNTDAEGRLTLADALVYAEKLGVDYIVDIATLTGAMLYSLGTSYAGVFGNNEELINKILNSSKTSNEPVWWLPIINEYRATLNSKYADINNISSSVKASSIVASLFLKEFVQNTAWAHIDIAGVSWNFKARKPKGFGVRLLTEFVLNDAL
The data set is described as follows: Inhibition of Plasmodium falciparum M17 incubated for 10 mins before H-Leu-NHMec substrate addition by fluorescence assay. The method, boiled down:
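Recombinant PfA-M17 purified from E. coli by Ni-NTA and gel filtration; 10 min inhibitor preincubation (0-500 μM) in 50 mM Tris pH 8.0, 2 mM CoCl₂, 37 °C, before H-Leu-NHMec at sub-Km level. Fluorescence (355/460 nm) followed to final steady-state velocity; Ki obtained by Dixon plot.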

With `O=C(NC(C(=O)NO)c1ccc(-n2cccn2)cc1)c1ccccc1F` (stereo unspecified), the inhibitory constant (Ki) (usually a dissociation constant, usually derived from enzyme kinetics or from competition with a known ligand) was determined as 1900 nM in data set [1] and 8 nM in data set [4]. In data set [2], the Activity entry is reported as “Non-toxic”. The IC50 (in general, the concentration that inhibits the measured activity by half) in data set [3] worked out at 351 nM.

On to `O=C(NC(C(=O)NO)c1ccc(-n2cccn2)cc1)c1cccc(F)c1` (stereo unspecified), for which the Ki in data set [1] turned out to be 4000 nM; in data set [4] it was 35 nM. The Activity entry in data set [2] is recorded as “Non-toxic”. Besides, the IC50 in data set [3] was 429 nM.

For `CC(C)(C)C(=O)NC(C(=O)NO)c1ccc(-n2cccn2)cc1` (stereo unspecified), the Ki in data set [1] turned out to be 700 nM; in data set [4] it was 28 nM. Further, the Activity entry in data set [2] is recorded as “Non-toxic”. The IC50 in data set [3] was 227 nM.

On to `CC(C)(C)OC(=O)NC(C(=O)O)c1ccc(-n2cccn2)cc1` (stereo unspecified), for which the Ki in data set [1] was above 500000 nM; in data set [4] it was 464000 nM. In addition, in data set [2], the Activity result is “Non-toxic”.

For the compound `O=C(NC(C(=O)NO)c1ccc(-n2cccn2)cc1)c1ccc(F)cc1` (stereo unspecified), the values for the Ki in data set [1] and in data set [4] were 11200 nM and 12 nM, respectively. For the same compound, the Activity entry in data set [2] is given as “Non-toxic”. In addition, the IC50 in data set [3] was determined as 703 nM.

As to `Nc1ccc(C(=O)NC(C(=O)NO)c2ccc(-n3cccn3)cc2)cc1` (stereo unspecified), the figures for the Ki in data set [1] and in data set [4] were 7400 nM and 11 nM, respectively. The Activity entry in data set [2] is on record as “Non-toxic”. The IC50 in data set [3] was 228 nM.

As to `O=C(NC(C(=O)NO)c1ccc(-n2cccn2)cc1)c1ccccc1` (stereo unspecified), the values for the Ki in data set [1] and in data set [4] were 23000 nM and 154 nM, respectively. The Activity result in data set [2] is “Non-toxic”.

For `CC(=O)NC(C(=O)NO)c1ccc(-n2cccn2)cc1` (stereo unspecified), the figures for the Ki in data set [1] and in data set [4] were 113000 nM and 19 nM, respectively. Moreover, the Activity result in data set [2] was “Non-toxic”. The IC50 in data set [3] turned out to be 619 nM.

In the case of `CC(C)(C)OC(=O)NC(C(=O)NO)c1ccc(-n2cccn2)cc1` (stereo unspecified), the figures for the Ki in data set [1] and in data set [4] were 800 nM and 30 nM, respectively. In addition, in data set [2], the Activity result is “Non-toxic”. Further, the IC50 in data set [3] stood at 783 nM.

With `CCC(=O)NC(C(=O)NO)c1ccc(-n2cccn2)cc1` (stereo unspecified), the Ki in data set [1] was determined as 41300 nM; in data set [4], 16 nM. In addition, the Activity result in data set [2] was “Non-toxic”. The IC50 in data set [3] was 455 nM.

In the case of `Nc1cccc(C(=O)NC(C(=O)NO)c2ccc(-n3cccn3)cc2)c1` (stereo unspecified), the Ki in data set [1] is 5500 nM; in data set [4] it was 14 nM. Further, the Activity result in data set [2] is “Non-toxic”. Further, in data set [3], the IC50 was 233 nM.

On to `CC(C)C(=O)NC(C(=O)NO)c1ccc(-n2cccn2)cc1` (stereo unspecified), for which the values for the Ki in data set [1] and in data set [4] were 12300 nM and 53 nM, respectively. Moreover, the Activity entry in data set [2] is “Non-toxic”. Moreover, the IC50 in data set [3] was 532 nM.

`Cl.NC(C(=O)NO)c1ccc(-n2cccn2)cc1` (stereo unspecified): the figures for the Ki in data set [1] and in data set [4] were 74500 nM and 86000 nM, respectively. Further, in data set [2], the Activity entry is on record as “Non-toxic”.

As to `Cl.NC(C(=O)O)c1ccc(-n2cccn2)cc1` (stereo unspecified), the Ki in data set [1] and in data set [4] was above 500000 nM throughout. Further, in data set [2], the Activity result is “Non-toxic”.

For the compound `CC(C)(C)NC(=O)NC(C(=O)NO)c1ccc(-n2cccn2)cc1` (stereo unspecified), the figures for the Ki in data set [1] and in data set [4] were 15300 nM and 38 nM, respectively. Also, in data set [2], the Activity entry is “Non-toxic”. In addition, the IC50 in data set [3] stood at 597 nM.

The record behind these values is ChEMBL document CHEMBL3351583, “Two-pronged attack: dual inhibition of Plasmodium falciparum M1 and M17 metalloaminopeptidases by a novel series of hydroxamic acid-based inhibitors” (J Med Chem, 2014).
